ChEMBL document CHEMBL4257564, “Rational Design, Synthesis, and Pharmacological Characterization of Novel Ghrelin Receptor Inverse Agonists as Potential Treatment against Obesity-Related Metabolic Diseases” (J Med Chem, 2018)
pEC50, pIC50: −log10 of the molar value.

Key:
[1] = target: T1, Growth hormone secretagogue receptor type 1 (Homo sapiens, UniProt Q92847); experiment: Antagonist activity at recombinant human GHSR1a expressed in HEK293 cells assessed as inhibition of ghrelin-induced intracellular calcium release incubated for 20 secs and measured after 2 mins by FLIPR assay; assay type: functional, cell-based
T1 sequence (Q92847 whole entry): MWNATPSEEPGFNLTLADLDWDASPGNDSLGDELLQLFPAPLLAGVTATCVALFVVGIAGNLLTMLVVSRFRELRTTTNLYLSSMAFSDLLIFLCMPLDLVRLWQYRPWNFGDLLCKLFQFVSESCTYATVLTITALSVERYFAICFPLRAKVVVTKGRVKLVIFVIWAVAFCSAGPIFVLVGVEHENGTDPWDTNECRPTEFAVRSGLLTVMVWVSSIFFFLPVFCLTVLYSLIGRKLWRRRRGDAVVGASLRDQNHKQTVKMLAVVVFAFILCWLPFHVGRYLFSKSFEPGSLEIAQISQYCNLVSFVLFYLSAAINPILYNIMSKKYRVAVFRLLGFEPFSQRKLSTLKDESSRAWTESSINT
Procedure, shortened: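 HEK293/GHSR1a cells were dye-loaded for 30-60 min. Compounds and 10 nM ghrelin were added at t = 20 s, with a 15 min compound preincubation described. Calcium response was read for 2 min. IC50 was taken from dose-response fits of the reduction in ghrelin response; mean of at least two independent runs done in triplicate.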

[2] = target: T1, Growth hormone secretagogue receptor type 1; experiment: Inverse agonist at recombinant human GHSR1a expressed in HEK293 cells assessed as decrease in IP1 accumulation after 1 hr by IP1-d2-based HTRF assay; assay type: functional, cell-based; conditions: for pEC50: read-out: EC50; for EC50: hek293
Procedure, shortened: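 HEK293 cells stably expressing human GHSR1a were seeded on Matrigel in complete DMEM for 18–22 h at 37 °C, 5% CO2. Compound in stimulation buffer was applied for 1 h at 37 °C. IP1-d2 and Tb-cryptate were then added for 1 h at room temperature, with HTRF read at 620/665 nm. Mean of at least two independent runs in triplicate.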

[3] = target: T1, Growth hormone secretagogue receptor type 1; experiment: Agonist activity at recombinant human GHSR1a expressed in HEK293 cells assessed as induction of intracellular calcium release after 15 mins by FLIPR assay; assay type: functional, cell-based; conditions: read-out: EC50
Procedure, shortened: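 HEK293 cells stably expressing human GHSR1a, seeded 24 h before the run, then loaded with calcium dye for 30-60 min at room temperature or 37 °C. DMSO-dissolved compounds were added and intracellular calcium release was monitored by FLIPR fluorescence.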

[4] = Clearance in mouse liver microsomes at 0.625 uM preincubated for 5 mins followed by NADPH addition and measured after 60 mins by LC-MS/MS analysis; assay type: ADME, microsome; conditions: read-out: CLH
Procedure, shortened: (§1)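 Liver microsomes (0.625 mg/mL protein) in 50 mM potassium phosphate pH 7.4 with 0.625 µM test item, prewarmed 5 min at 37 °C. Reaction started with NADPH (5 mM solution). Samples taken at 0, 5, 15, 30 and 60 min into cold MeCN with internal standard, analysed by LC-MS/MS. Intrinsic clearance derived by the half-life approach.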

[5] = Clearance in rat liver microsomes at 0.625 uM preincubated for 5 mins followed by NADPH addition and measured after 60 mins by LC-MS/MS analysis; assay type: ADME, microsome; conditions: read-out: CLH; procedure, shortened: as §1
[6] = Clearance in dog liver microsomes at 0.625 uM preincubated for 5 mins followed by NADPH addition and measured after 60 mins by LC-MS/MS analysis; assay type: ADME, Canis lupus familiaris, microsome; conditions: read-out: CLH; procedure, shortened: as §1
[7] = Clearance in human liver microsomes at 0.625 uM preincubated for 5 mins followed by NADPH addition and measured after 60 mins by LC-MS/MS analysis; assay type: ADME, microsome; conditions: read-out: CLH; procedure, shortened: as §1

| Structure (SMILES) | pIC50 [1] | pEC50 [2] | pEC50 [3] | EC50 [2] | microsomal CLint at 0.625 µM [4] | microsomal CLint at 0.625 µM [5] | microsomal CLint at 0.625 µM [6] | microsomal CLint at 0.625 µM [7] |
| --- | --- | --- | --- | --- | --- | --- | --- | --- |
| Cc1cc(-c2ccc3c(c2)CCC3N2CCC(N(C)C(=O)N[C@@H](C)c3ccc(C#CC4CC4)c(Cl)c3Cl)C(C)(C)C2)ncn1 (some centres not stated) | 6.28 | 6.44 | – | – | – | – | – | – |
| Cc1cn2cc(C(C)NC(=O)N(C)C3CCN(C)CC3)nc2s1 (configuration not stated) | < 4.52 | – | < 4.52 | Not Active | – | – | – | – |
| COc1ccc([C@H](C)NC(=O)N(C)C2CCN(C3CCc4cc(C)ccc43)CC2)c(Cl)c1Cl (some centres not stated) | 6.48 | 7.14 | – | – | 217 µL/min/mg | 143 µL/min/mg | 168 µL/min/mg | 80.3 µL/min/mg |
| Cc1cc(-c2ccc3c(c2)CCC3N2CCC(N(C)C(=O)N[C@@H](CC3CC3)c3ccc(-c4cnccn4)c(Cl)c3Cl)CC2)ncn1 (some centres not stated) | 5.34 | 6.32 | – | – | – | – | – | – |
| Cc1cc(-c2ccc3c(c2)CCC3N2CCC(N(C)C(=O)N[C@@H](C)c3ccc(C(=O)O)c(Cl)c3Cl)CC2)ncn1 (some centres not stated) | < 4.52 | – | – | Not Active | – | – | – | – |
| Cc1cc(-c2ccc3c(c2)CC[C@H]3N2CC3(CCN(C(=O)N[C@@H](C)c4ccc(-c5cnccn5)c(Cl)c4Cl)CC3)C2)ncn1 | 5.92 | 6.32 | < 4.52 | – | – | – | – | – |
| COc1ccc([C@H](C)NC(=O)N(C)C2CCN(C3CCc4cc(Cl)ccc43)CC2)c(Cl)c1Cl (some centres not stated) | 6.50 | 7.39 | – | – | 388 µL/min/mg | 271 µL/min/mg | – | 241 µL/min/mg |
| Cc1cc(-c2ccc3c(c2)CCC3N2CCC(N(C)C(=O)N[C@@H](C)c3ccc(C4CC4)c(Cl)c3Cl)CC2)ncn1 (some centres not stated) | 5.54 | 6.53 | – | – | – | – | – | – |
| COc1ccc([C@H](CC2CC2)NC(=O)N(C)C2CCN(C3CCc4cc(-c5cc(C)ncn5)ccc43)CC2)c(Cl)c1Cl (some centres not stated) | 5.74 | 6.36 | – | – | – | – | – | – |
| COc1ccc([C@H](C)NC(=O)N(C)C2CCN(C3CCc4cc(-c5cc(C)ncn5)ccc43)CC2)c(Cl)c1Cl (some centres not stated) | 6.77 | 7.17 | – | – | 122 µL/min/mg | 69.5 µL/min/mg | 241 µL/min/mg | 94.2 µL/min/mg |
| Cc1cc(-c2ccc3c(c2)CCC3N2CCC(N(C)C(=O)N[C@H](c3ccc(-c4cnccn4)c(Cl)c3Cl)C(F)(F)F)CC2)ncn1 (some centres not stated) | 5.09 | 5.66 | – | – | – | – | – | – |
| COc1ccc([C@H](C)NC(=O)N(C)C2CCN(C3CCc4cc(O)ccc43)CC2)c(Cl)c1Cl (some centres not stated) | 5.89 | – | – | Not Active | 117 µL/min/mg | – | – | 87.1 µL/min/mg |
| Cc1cc(-c2ccc3c(c2)CCC3N2CCC(N(C)C(=O)N[C@@H](C)c3ccc(N)c(Cl)c3Cl)CC2)ncn1 (some centres not stated) | 6.24 | 6.92 | – | – | – | – | – | – |
| Cc1ccc2c(c1)CCC2N1CCC(N(C)C(=O)N[C@@H](C)c2ccc(O)c(Cl)c2Cl)CC1 (some centres not stated) | 5.93 | 6.72 | – | – | – | – | – | – |
| CCN(C(=O)N[C@@H](C)c1ccc(C#CC2CC2)c(Cl)c1Cl)C1CCN(C2CCc3cc(-c4cc(C)ncn4)ccc32)CC1 (some centres not stated) | 5.53 | 6.03 | – | – | – | – | – | – |
| C[C@H](NC(=O)N(C)C1CCN(C2CCc3cc(-c4cncnc4)ccc32)CC1)c1ccc(C#CC2CC2)c(Cl)c1Cl (some centres not stated) | 7.07 | 7.07 | – | – | – | – | – | – |
| Cc1cc(-c2ccc3c(c2)CCC3N2CCC(N(C)C(=O)N[C@@H](C)c3ccc(C#CC4CC4)c(Cl)c3Cl)C2)ncn1 (some centres not stated) | 6.83 | – | – | Not Active | – | – | – | – |
| Cc1cc(-c2ccc3c(c2)CCC3N2CCC(N(C)C(=O)N[C@@H](CC3CC3)c3cccc(Cl)c3Cl)CC2)ncn1 (some centres not stated) | 5.27 | 6.01 | – | – | – | – | – | – |
| Cc1cc(-c2ccc3c(c2)CC[C@H]3N2CC3(CCN(C(=O)N[C@@H](C)c4cccc(Cl)c4Cl)CC3)C2)ncn1 | 5.40 | – | < 4.52 | Not Active | – | – | – | – |

| Structure (SMILES) | pIC50 [1] | pEC50 [2] | pEC50 [3] | EC50 [2] | microsomal CLint at 0.625 µM [4] | microsomal CLint at 0.625 µM [5] | microsomal CLint at 0.625 µM [6] | microsomal CLint at 0.625 µM [7] |
| --- | --- | --- | --- | --- | --- | --- | --- | --- |
| COC(=O)c1ccc([C@H](C)NC(=O)N(C)C2CCN(C3CCc4cc(-c5cc(C)ncn5)ccc43)CC2)c(Cl)c1Cl (some centres not stated) | 6.52 | 7.02 | – | – | – | – | – | – |
| Cc1ccc2c(c1)CCC2N1CCC(N(C)C(=O)N[C@@H](C)c2ccc(C3CC3)c(Cl)c2Cl)CC1 (some centres not stated) | 5.63 | – | – | Not Active | – | – | – | – |
| Cc1cc(-c2ccc3c(c2)CCC3N2CCC(N(C)C(=O)NCc3ccc(C#CC4CC4)c(Cl)c3Cl)CC2)ncn1 (configuration not stated) | 5.95 | – | – | Not Active | – | – | – | – |
| Cc1cc(-c2ccc3c(c2)CCC3N2CCC(N(C)C(=O)NC(C)c3cccc(Cl)c3Cl)CC2)ncn1 (configuration not stated) | 5.63 | – | < 4.52 | Not Active | – | – | – | – |
| C[C@H](NC(=O)N(C)C1CCN(C2CCc3ccccc32)CC1)c1ccc(C#CC2CC2)c(Cl)c1Cl (some centres not stated) | 6.04 | – | – | Not Active | – | – | – | – |
| C[C@H](NC(=O)N(C)C1CCN(C2CCc3cc(-c4ncccn4)ccc32)CC1)c1ccc(C#CC2CC2)c(Cl)c1Cl (some centres not stated) | 6.10 | 6.20 | – | – | – | – | – | – |
| Cc1cn2cc(CNC(=O)N(C)C3CCN(C)CC3)nc2s1 | < 4.52 | – | < 4.52 | Not Active | – | – | – | – |
| COc1ccc2c(c1)CCC2N1CCC(N(C)C(=O)N[C@@H](C)c2ccc(OC)c(Cl)c2Cl)CC1 (some centres not stated) | 6.92 | 7.07 | – | – | – | – | – | – |
| Cc1cc(-c2ccc3c(c2)CCC3N2CCC(N(C)C(=O)N[C@@H](C)c3ccc(C#CC4CC4)c(Cl)c3Cl)CC2)ncn1 (some centres not stated) | 7.10 | 7.29 | – | – | 42.6 µL/min/mg | 19.2 µL/min/mg | 62.3 µL/min/mg | 53.9 µL/min/mg |
| COc1ccc([C@H](C)NC(=O)N(C)C2CCN(C3CCc4cc(-n5nccn5)ccc43)CC2)c(Cl)c1Cl (some centres not stated) | 6.62 | 7.15 | – | – | 244 µL/min/mg | – | – | 79.8 µL/min/mg |
| Cc1cc(-c2ccc3c(c2)CC[C@@H]3N2CCC(N(C)C(=O)N[C@@H](C)c3ccc(C#CC4CC4)c(Cl)c3Cl)CC2)ncn1 | 5.89 | 5.89 | – | – | – | – | – | – |
| Cc1ccc2c(c1)CCC2N1CCC(N(C)C(=O)N[C@@H](C)c2ccc(C#CC3CC3)c(Cl)c2Cl)CC1 (some centres not stated) | 6.55 | 6.93 | – | – | – | – | – | – |
| CC[C@H](NC(=O)N(C)C1CCN(C2CCc3cc(-c4cc(C)ncn4)ccc32)CC1)c1ccc(C#CC2CC2)c(Cl)c1Cl (some centres not stated) | 6.72 | 6.51 | – | – | – | – | – | – |
| Cc1ccc2c(c1)CCC2N1CCC(N(C)C(=O)N[C@@H](C)c2ccc(C#C[Si](C)(C)C)c(Cl)c2Cl)CC1 (some centres not stated) | 5.70 | – | – | Not Active | – | – | – | – |
| COc1ccc([C@H](C)NC(=O)N(C)C2CCN(C3CCc4cc(N)ccc43)CC2)c(Cl)c1Cl (some centres not stated) | 5.82 | – | – | Not Active | 70.4 µL/min/mg | – | – | 47.1 µL/min/mg |
| C#Cc1ccc([C@H](C)NC(=O)N(C)C2CCN(C3CCc4cc(-c5cc(C)ncn5)ccc43)CC2)c(Cl)c1Cl (some centres not stated) | 6.81 | 7.97 | – | – | 157 µL/min/mg | 65.6 µL/min/mg | 137 µL/min/mg | 165 µL/min/mg |
| Cc1cc(-c2ccc3c(c2)CCC3N2CCC(N(C)C(=O)N[C@@H](C)c3ccc(-c4cnccn4)c(Cl)c3Cl)CC2)ncn1 (some centres not stated) | 6.43 | 6.71 | < 4.52 | – | – | – | – | – |
| C#Cc1ccc([C@H](C)NC(=O)N(C)C2CCN(C3CCc4cc(C)ccc43)CC2)c(Cl)c1Cl (some centres not stated) | 6.97 | – | – | Not Active | – | – | – | – |
| Cc1cc(-c2ccc3c(c2)CCC3N2CCC(N(C)C(=O)NCc3cccc(Cl)c3Cl)CC2)ncn1 (configuration not stated) | 5.57 | – | – | Not Active | – | – | – | – |
